The source made the active and inactive calls.
Assays:
[1] = test system: Pancreatic islet cell carcinoma; assay: Antitumor activity against pancreatic islet cell carcinoma in RIP-Tag2 mouse assessed as reduction in VEGF production by measuring reduction in fluorescence in entire tumor at 75 mg/kg, po bid administered via gavage and measured after 1 day by immunohistochemical staining based confocal microscopic analysis relative to control; type: functional; parameters: scale not given: the % may be the effect or the level left
How it was run: (§1)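 Treatment began in RIP-Tag2 mice at 9–10 weeks: 75 mg/kg gavage BID for 1, 4 or 7 days, or 20 mg/kg ip QD for 7 days; vehicle Labrifil or water. Tissue fixed by vascular perfusion and 60–80 µm sections stained for VEGF with CD31. VEGF fluorescence intensity measured over whole tumor, tumor cells, or tumor vessels. 3–8 mice/group; ANOVA, Fisher PLSD.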

[2] = target: T1, Phosphatidylinositol 4,5-bisphosphate 3-kinase catalytic subunit gamma isoform (Homo sapiens, UniProt P48736); assay: Inhibition of PI3Kgamma (unknown origin) at 3 uM by Ambit Kinomescan assay relative to control
[3] = target: T2, Serine/threonine-protein kinase mTOR (Homo sapiens, UniProt P42345); assay: Inhibition of mTOR (unknown origin)
[4] = test system: Pancreatic islet cell carcinoma; assay: Antitumor activity against pancreatic islet cell carcinoma in RIP-Tag2 mouse assessed as reduction in VEGF production by measuring reduction in tumor cell associated fluorescence intensity at 75 mg/kg, po bid administered via gavage and measured after 7 days by immunohistochemical staining based confocal microscopic analysis relative to control; type: functional; parameters: scale not given: the % may be the effect or the level left; conditions: time 7 day; how it was run: as §1
[5] = target: T1, Phosphatidylinositol 4,5-bisphosphate 3-kinase catalytic subunit gamma isoform; assay: Inhibition of PI3Kgamma (unknown origin) in presence of ATP by HTRF assay
How it was run: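 PI3K activity by HTRF assay at […] ATP.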

[6] = test system: Pancreatic islet cell carcinoma; assay: Antivascular activity in pancreatic islet cell carcinoma in RIP-Tag2 mouse assessed as suppression of tumor regrowth by measuring reduction in vessel density at 75 mg/kg, po bid administered via gavage pretreated with OSI-930 for 7 days at 200 mg/kg, po followed by compound administration and measured after 1 day; type: functional, organism-based
[7] = target: T3, DNA-dependent protein kinase catalytic subunit (Homo sapiens, UniProt P78527); assay: Inhibition of DNA-PK (unknown origin) assessed as reduction in phosphorylated RPA32 level by cell based assay
T3 sequence (P78527 whole entry): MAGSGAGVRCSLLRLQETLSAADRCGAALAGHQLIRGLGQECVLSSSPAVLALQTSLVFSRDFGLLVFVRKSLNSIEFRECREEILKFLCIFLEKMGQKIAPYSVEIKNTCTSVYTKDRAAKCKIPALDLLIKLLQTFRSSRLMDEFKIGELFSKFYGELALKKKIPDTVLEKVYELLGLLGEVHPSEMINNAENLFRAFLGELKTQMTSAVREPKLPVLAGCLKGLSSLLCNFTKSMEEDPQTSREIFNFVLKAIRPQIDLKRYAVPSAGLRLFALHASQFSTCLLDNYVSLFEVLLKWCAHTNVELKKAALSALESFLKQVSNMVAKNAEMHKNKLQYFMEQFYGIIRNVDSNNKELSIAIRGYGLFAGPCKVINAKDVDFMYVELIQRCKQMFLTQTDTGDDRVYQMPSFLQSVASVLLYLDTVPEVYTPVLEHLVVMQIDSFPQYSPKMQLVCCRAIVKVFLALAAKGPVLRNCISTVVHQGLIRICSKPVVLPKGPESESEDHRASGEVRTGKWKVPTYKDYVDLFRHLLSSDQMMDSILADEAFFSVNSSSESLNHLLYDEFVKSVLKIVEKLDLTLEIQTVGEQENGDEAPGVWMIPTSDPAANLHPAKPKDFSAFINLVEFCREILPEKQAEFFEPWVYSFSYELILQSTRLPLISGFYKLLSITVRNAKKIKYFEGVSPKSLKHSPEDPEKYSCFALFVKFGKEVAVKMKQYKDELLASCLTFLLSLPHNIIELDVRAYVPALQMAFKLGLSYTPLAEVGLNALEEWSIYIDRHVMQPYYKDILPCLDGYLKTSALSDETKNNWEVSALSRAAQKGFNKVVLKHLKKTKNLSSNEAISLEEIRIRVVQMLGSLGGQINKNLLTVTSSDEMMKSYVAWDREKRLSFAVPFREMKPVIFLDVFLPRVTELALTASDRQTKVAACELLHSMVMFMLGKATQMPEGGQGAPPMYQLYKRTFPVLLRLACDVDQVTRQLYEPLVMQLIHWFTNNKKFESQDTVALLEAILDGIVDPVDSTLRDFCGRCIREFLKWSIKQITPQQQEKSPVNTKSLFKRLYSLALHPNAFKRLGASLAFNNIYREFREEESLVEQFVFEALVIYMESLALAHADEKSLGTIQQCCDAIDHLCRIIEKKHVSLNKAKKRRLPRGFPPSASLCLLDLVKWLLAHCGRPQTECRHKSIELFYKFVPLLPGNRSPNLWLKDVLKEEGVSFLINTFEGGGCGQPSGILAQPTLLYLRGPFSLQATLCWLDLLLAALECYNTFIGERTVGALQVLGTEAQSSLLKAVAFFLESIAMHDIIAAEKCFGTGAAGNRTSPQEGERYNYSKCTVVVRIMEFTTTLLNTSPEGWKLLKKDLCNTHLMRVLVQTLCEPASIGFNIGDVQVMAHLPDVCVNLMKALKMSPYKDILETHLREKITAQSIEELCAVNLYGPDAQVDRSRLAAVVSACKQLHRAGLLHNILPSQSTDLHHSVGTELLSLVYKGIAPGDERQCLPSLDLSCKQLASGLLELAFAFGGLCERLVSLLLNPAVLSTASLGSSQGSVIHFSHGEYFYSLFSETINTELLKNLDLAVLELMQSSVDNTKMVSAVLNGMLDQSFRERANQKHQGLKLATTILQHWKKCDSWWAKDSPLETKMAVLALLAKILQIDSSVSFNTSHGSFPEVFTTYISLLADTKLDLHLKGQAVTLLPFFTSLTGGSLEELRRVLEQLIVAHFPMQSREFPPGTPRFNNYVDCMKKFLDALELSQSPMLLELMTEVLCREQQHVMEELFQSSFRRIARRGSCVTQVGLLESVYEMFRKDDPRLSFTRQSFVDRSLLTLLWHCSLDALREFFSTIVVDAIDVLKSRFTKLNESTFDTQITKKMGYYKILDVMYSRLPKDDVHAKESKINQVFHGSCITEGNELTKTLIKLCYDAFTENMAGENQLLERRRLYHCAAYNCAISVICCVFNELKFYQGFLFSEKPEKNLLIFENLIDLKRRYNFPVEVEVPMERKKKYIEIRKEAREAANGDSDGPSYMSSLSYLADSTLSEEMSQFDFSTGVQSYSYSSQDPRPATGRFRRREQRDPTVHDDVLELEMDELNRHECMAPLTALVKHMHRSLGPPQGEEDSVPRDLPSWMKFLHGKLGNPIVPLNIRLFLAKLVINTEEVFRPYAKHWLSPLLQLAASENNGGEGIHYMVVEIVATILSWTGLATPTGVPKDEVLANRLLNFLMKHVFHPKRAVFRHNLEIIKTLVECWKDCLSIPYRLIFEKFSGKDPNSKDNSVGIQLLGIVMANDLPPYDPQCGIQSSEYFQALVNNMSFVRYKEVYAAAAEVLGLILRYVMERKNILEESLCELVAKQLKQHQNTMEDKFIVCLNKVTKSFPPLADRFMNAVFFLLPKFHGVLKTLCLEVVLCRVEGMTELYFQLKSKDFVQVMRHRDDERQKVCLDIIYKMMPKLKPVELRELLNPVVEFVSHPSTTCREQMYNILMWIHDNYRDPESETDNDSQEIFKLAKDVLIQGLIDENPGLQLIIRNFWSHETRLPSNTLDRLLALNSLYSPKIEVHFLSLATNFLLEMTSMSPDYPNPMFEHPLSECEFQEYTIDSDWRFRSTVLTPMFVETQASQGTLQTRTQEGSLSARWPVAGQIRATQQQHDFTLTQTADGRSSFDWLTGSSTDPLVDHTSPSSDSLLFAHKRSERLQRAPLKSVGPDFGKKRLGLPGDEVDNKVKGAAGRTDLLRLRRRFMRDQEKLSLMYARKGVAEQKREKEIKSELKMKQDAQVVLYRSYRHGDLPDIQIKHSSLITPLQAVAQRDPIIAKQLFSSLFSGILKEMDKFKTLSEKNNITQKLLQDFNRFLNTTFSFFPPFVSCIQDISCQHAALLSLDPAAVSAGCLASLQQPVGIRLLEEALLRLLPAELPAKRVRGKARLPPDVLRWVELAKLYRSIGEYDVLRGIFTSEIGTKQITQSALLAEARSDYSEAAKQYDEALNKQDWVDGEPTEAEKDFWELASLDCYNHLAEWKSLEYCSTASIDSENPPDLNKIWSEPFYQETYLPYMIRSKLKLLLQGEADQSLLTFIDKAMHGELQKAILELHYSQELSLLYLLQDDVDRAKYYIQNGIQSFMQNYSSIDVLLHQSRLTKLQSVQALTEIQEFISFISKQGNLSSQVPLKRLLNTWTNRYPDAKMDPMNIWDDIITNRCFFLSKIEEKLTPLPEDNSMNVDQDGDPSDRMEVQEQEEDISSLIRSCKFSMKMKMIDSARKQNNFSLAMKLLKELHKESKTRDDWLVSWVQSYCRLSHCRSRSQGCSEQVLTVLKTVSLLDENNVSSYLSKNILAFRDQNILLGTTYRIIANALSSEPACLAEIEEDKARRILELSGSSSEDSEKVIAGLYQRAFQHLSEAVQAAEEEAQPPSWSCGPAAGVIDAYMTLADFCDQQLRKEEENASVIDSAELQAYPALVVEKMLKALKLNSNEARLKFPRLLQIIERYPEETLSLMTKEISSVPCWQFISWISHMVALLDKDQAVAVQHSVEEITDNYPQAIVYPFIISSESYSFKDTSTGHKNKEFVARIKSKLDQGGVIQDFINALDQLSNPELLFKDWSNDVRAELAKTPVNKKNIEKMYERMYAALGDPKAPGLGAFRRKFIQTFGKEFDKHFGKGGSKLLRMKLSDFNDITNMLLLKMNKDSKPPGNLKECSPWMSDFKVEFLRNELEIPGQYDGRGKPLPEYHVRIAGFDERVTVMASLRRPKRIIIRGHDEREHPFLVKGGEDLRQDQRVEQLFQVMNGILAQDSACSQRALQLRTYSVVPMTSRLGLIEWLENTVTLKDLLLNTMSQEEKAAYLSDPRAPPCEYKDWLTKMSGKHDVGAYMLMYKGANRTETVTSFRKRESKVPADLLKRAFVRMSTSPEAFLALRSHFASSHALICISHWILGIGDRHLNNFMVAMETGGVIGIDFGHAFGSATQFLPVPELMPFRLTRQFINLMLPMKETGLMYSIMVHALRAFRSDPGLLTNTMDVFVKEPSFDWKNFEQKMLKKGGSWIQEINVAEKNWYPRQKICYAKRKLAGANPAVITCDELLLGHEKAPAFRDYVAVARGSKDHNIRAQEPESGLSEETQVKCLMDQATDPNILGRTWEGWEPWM

[8] = target: T3, DNA-dependent protein kinase catalytic subunit; assay: Inhibition of DNA-PK activity (unknown origin) presence of ATP
[9] = target: T2, Serine/threonine-protein kinase mTOR; assay: Inhibition of mTOR (unknown origin) assessed as reduction in 4E-BP1 phosphorylation by cell based assay
[10] = Inhibition of MAPK (unknown origin) signaling axis assessed as reduction in phosphorylated ERK1/2 level by cell based assay; conditions: Homo sapiens
[11] = test system: Pancreatic islet cell carcinoma; assay: Antitumor activity against pancreatic islet cell carcinoma in RIP-Tag2 mouse assessed as reduction in VEGF production by measuring reduction in fluorescence in entire tumor at 75 mg/kg, po bid administered via gavage and measured after 7 days by immunohistochemical staining based confocal microscopic analysis relative to control; type: functional; parameters: scale not given: the % may be the effect or the level left; conditions: time 7 day; how it was run: as §1
[12] = target: Phosphatidylinositol 4,5-bisphosphate 3-kinase catalytic subunit delta isoform (Homo sapiens) (UniProt O00329); assay: Inhibition of PI3Kdelta (unknown origin) at 3 uM by Ambit Kinomescan assay relative to control
[13] = test system: Pancreatic islet cell carcinoma; assay: Antivascular activity in pancreatic islet cell carcinoma in RIP-Tag2 mouse assessed as reduction in intratumoral hemorrhage by measuring reduction in TER-119 immunoreactivity at 75 mg/kg, po bid pretreated with OSI-930 for 7 days at 200 mg/kg, po followed by compound administration and measured after 4 days by confocal microscopic analysis relative to control; type: functional; parameters: scale not given: the % may be the effect or the level left; conditions: time 4 day
How it was run: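 Regrowth design in 10-week-old RIP-Tag2 mice: OSI-930 200 mg/kg gavage QD for 7 days, then 4 days of vehicle, 75 mg/kg gavage BID, or 20 mg/kg ip QD; controls received vehicle for 11 days. Perfusion-fixed sections stained for CD31 for vessel density or for the erythrocyte marker TER-119, quantified by confocal microscopy. 3–8 mice/group; ANOVA, Fisher PLSD.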

[14] = test system: Pancreatic islet cell carcinoma; assay: Antitumor activity against pancreatic islet cell carcinoma in RIP-Tag2 mouse assessed as reduction in VEGF-B expression at 75 mg/kg, po bid administered via gavage and measured after 1 to 7 days by immunoprecipitation based densitometric analysis; type: functional, organism-based; conditions: time 1-7 day
How it was run: (§2)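 VEGF in tumor lysates from treated RIP-Tag2 mice (9–10 weeks old at start; 75 mg/kg gavage BID or 20 mg/kg ip QD) measured with mouse angiogenesis antibody arrays, read as pixel density. 3–8 mice/group, SEM; ANOVA with Fisher PLSD.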

[15] = target: Mitogen-activated protein kinase 10 (Homo sapiens) (UniProt P53779); assay: Inhibition of JNK3 (unknown origin)
Ephrin type-A receptor 2 = Ephrin type-A receptor 2 (Homo sapiens, UniProt P29317); assay: Inhibition of EphA2 phosphorylation (unknown origin) by cell based assay
Sequence of Ephrin type-A receptor 2 (P29317 whole entry): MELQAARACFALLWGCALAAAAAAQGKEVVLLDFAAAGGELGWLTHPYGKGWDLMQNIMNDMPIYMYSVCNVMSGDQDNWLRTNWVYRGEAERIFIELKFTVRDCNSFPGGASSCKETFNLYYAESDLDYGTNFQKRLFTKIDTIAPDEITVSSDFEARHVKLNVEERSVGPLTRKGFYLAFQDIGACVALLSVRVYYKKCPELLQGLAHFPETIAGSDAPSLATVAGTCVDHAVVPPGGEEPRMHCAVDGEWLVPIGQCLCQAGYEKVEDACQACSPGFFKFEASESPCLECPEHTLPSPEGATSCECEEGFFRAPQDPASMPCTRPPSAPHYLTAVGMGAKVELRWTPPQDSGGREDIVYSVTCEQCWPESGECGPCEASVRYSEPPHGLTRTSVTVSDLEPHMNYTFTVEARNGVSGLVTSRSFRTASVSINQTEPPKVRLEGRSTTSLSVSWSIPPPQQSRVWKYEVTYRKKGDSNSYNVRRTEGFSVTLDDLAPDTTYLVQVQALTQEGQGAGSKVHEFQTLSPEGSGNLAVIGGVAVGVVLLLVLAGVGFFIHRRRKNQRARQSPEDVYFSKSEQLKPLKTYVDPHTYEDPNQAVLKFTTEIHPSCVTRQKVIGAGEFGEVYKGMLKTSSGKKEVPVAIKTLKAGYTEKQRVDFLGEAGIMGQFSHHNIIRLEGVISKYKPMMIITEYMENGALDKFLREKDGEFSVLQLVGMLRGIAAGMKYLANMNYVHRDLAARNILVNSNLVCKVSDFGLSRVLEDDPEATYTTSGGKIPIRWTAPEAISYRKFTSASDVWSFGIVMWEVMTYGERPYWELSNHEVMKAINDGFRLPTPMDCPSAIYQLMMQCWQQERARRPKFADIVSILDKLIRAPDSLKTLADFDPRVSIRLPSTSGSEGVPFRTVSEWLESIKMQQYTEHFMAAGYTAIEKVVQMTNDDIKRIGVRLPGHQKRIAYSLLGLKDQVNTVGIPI

[16] = target: Proline-rich AKT1 substrate 1 (Homo sapiens) (UniProt Q96B36); assay: Inhibition of PRAS40 phosphorylation at Ser 246 residue in serum deprived/insulin stimulated human OVCAR-3 cells harboring PTEN and wild type PI3K preincubated for 2 hrs followed by insulin stimulation and measured immediately by Western blot analysis; type: cell-based; conditions: dose 0.001-10 µM
[17] = test system: Pancreatic islet cell carcinoma; assay: Antivascular activity against pancreatic islet cell carcinoma in RIP-Tag2 mouse assessed as reduction in CD31-positive tumor blood vessels at 75 mg/kg, po bid administered via gavage and measured after 1 to 4 days by immunohistochemical staining based fluorescence microscopic analysis; type: functional, organism-based; conditions: time 1-4 day
[18] = test system: Pancreatic islet cell carcinoma; assay: Antitumor activity against pancreatic islet cell carcinoma in RIP-Tag2 mouse assessed as reduction in VEGF-A expression at 75 mg/kg, po bid administered via gavage and measured after 1 to 7 days by immunoprecipitation based densitometric analysis relative to control; type: functional; parameters: scale not given: the % may be the effect or the level left; conditions: time 1-7 day; how it was run: as §2
Mus musculus [19] = assay: In vivo inhibition of 4E-BP1 phosphorylation in RIP-Tag2 mouse with pancreatic islet cell carcinoma 75 mg/kg, po bid administered via gavage and measured after 7 days by immunohistochemistry; type: functional, organism-based; conditions: time 7.0 day
How it was run: (§3)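 RIP-Tag2 mice aged 9–10 weeks dosed 75 mg/kg BID by gavage for 7 days, vehicle Labrifil or water; perfusion fixation, 60–80 µm tumor sections immunostained for phospho-4E-BP1, phospho-Akt or phospho-S6K with CD31; fluorescence/confocal imaging; 3–8 mice per group.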

[20] = target: RAC-alpha serine/threonine-protein kinase (Homo sapiens) (UniProt P31749); assay: Inhibition of AKT phosphorylation at Ser 473 site in serum deprived/insulin stimulated human OVCAR-3 cells harboring PTEN and wild type PI3K preincubated for 2 hrs followed by insulin stimulation and measured immediately by Western blot analysis; type: cell-based; conditions: dose 0.001-10 µM
[21] = target: Phosphatidylinositol 4,5-bisphosphate 3-kinase catalytic subunit alpha isoform (Homo sapiens, UniProt P42336); assay: Inhibition of PI3Kalpha (unknown origin) in presence of ATP by HTRF assay
Mus musculus [22] = assay: In vivo inhibition of S6K phosphorylation in RIP-Tag2 mouse with pancreatic islet cell carcinoma 75 mg/kg, po bid administered via gavage and measured after 7 days by immunohistochemistry; type: functional, organism-based; conditions: time 7.0 day; how it was run: as §3
[23] = test system: Pancreatic islet cell carcinoma; assay: Antivascular activity against pancreatic islet cell carcinoma in RIP-Tag2 mouse assessed as reduction in vascular sprouts at 75 mg/kg, po bid administered via gavage and measured after 7 days by immunohistochemical staining based fluorescence microscopic analysis relative to control; type: functional; parameters: scale not given: the % may be the effect or the level left; conditions: time 7 day
How it was run: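 For 7 days, RIP-Tag2 mice, 9–10 weeks old, received 75 mg/kg gavage BID, 200 mg/kg gavage QD, or 20 mg/kg ip QD. Perfusion-fixed tumors cut at 60–80 µm and stained for CD31 and type IV collagen basement membrane. Vessel area density from fluorescence images with threshold 30–50; sprouts and empty basement membrane sleeves examined by confocal microscopy. 3–8 mice/group; ANOVA, Fisher PLSD.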

- inhibition [2]: > 90%
- IC50 [3]: 0.011 µM
- IC50 [5]: 0.46 µM
- IC50 [7]: > 40 µM
- IC50 [8]: 3.2 µM
- IC50 [9]: 1.1 µM
- IC50 [10]: > 40 µM
- inhibition [12]: > 90%
- inhibition [15]: Active
- IC50 (Ephrin type-A receptor 2): > 40 µM
- inhibition [16]: Dose-Dependent Effect
- inhibition [20]: Dose-Dependent Effect
- IC50 [21]: 0.19 µM
SMILES: Nc1nccn2c1c(-c1cc3cccc(Cl)c3[nH]1)nc2[C@H]1CC[C@H](C(=O)O)CC1
- Activity [1]: 12%
- Activity [4]: 65%
- Activity [6]: inactive
- Activity [11]: 45%
- Activity [13]: 50%
- Activity [14]: inactive
- Activity [17]: inactive
- Activity [18]: 72%
- inhibition (Mus musculus [19]): Active
- inhibition (Mus musculus [22]): Active
- Activity [23]: 54%

Source: ChEMBL document CHEMBL5653605, “Reduced VEGF production, angiogenesis, and vascular regrowth contribute to the antitumor properties of dual mTORC1/mTORC2 inhibitors” (Cancer Res, 2011)
